ChEMBL document CHEMBL1151448, “Comparative antianaerobic activities of doripenem determined by MIC and time-kill analysis” (2008)

Columns and labels:
Assay type in all cases: functional
Clostridioides difficile [1] = test: Antimicrobial activity against Clostridium difficile isolated from intra-abdominal infection and pelvic inflammatory disease patients after 48 hrs by agar dilution method
Outline: (§1)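 CLSI agar dilution on brucella blood agar supplemented with laked sheep blood, hemin and vitamin K. Inocula of about 1 × 10^5 CFU/spot were applied by Steers replicator, and plates were incubated 48 h at 35°C in an anaerobic glove box. MIC was the concentration giving marked growth reduction versus the anaerobic control plate. QC strains were included each run, and β-lactamase was detected by Cefinase disk.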

[2] = test system: Prevotella melaninogenica; test: Antimicrobial activity against beta lactamase-positive Prevotella melaninogenica isolated from intra-abdominal infection and pelvic inflammatory disease patients after 48 hrs by agar dilution method; outline: as §1
Clostridium perfringens [3] = test: Antimicrobial activity against Clostridium perfringens isolated from intra-abdominal infection and pelvic inflammatory disease patients after 48 hrs by time kill analysis
Outline: (§2)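 Macrodilution in prereduced brucella broth with 5% laked horse blood cells, 5 μg/ml hemin and 1 μg/ml vitamin K1. Final inoculum 10^6 to 10^7 CFU/ml, prepared inside the anaerobe chamber. Vials incubated 48 h at 35°C in a shaking water bath. MIC read by inspecting the time-kill tubes, alongside an antibiotic-free growth control.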

[Clostridium] innocuum = Antimicrobial activity against Clostridium innocuum isolated from intra-abdominal infection and pelvic inflammatory disease patients after 48 hrs by agar dilution method; outline: as §1
Porphyromonas levii = test: Antimicrobial activity against Porphyromonas levii isolated from intra-abdominal infection and pelvic inflammatory disease patients after 48 hrs by agar dilution method; outline: as §1
Finegoldia magna [4] = test: Antimicrobial activity against Finegoldia magna isolated from intra-abdominal infection and pelvic inflammatory disease patients after 48 hrs by agar dilution method; outline: as §1
Prevotella nigrescens = test: Antimicrobial activity against beta lactamase-positive Prevotella nigrescens isolated from intra-abdominal infection and pelvic inflammatory disease patients after 48 hrs by agar dilution method; outline: as §1
Clostridium cadaveris = test: Antimicrobial activity against Clostridium cadaveris isolated from intra-abdominal infection and pelvic inflammatory disease patients after 48 hrs by agar dilution method; outline: as §1
[5] = test system: Peptostreptococcus anaerobius; test: Antimicrobial activity against Peptostreptococcus anaerobius isolated from intra-abdominal infection and pelvic inflammatory disease patients after 48 hrs by agar dilution method; outline: as §1
[6] = test system: Paeniclostridium sordellii; test: Antimicrobial activity against Clostridium sordellii isolated from intra-abdominal infection and pelvic inflammatory disease patients after 48 hrs by agar dilution method; details: Paraclostridium sordellii; outline: as §1
[7] = test system: Clostridium paraputrificum; test: Antimicrobial activity against Clostridium paraputrificum isolated from intra-abdominal infection and pelvic inflammatory disease patients after 48 hrs by agar dilution method; outline: as §1
[8] = test system: Bacteroides thetaiotaomicron; test: Antimicrobial activity against beta lactamase-positive Bacteroides thetaiotaomicron isolated from intra-abdominal infection and pelvic inflammatory disease patients after 48 hrs by time kill analysis
Outline: (§3)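 The MIC was read by inspecting macrodilution time-kill tubes. Vials held prereduced brucella broth with 5% laked horse blood cells, hemin 5 μg/ml and vitamin K1 1 μg/ml. Final inoculum was 10^6–10^7 CFU/ml, prepared inside the anaerobe chamber. Vials were incubated 48 h at 35°C in a shaking water bath.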

Prevotella buccae = test: Antimicrobial activity against beta lactamase-positive Prevotella buccae isolated from intra-abdominal infection and pelvic inflammatory disease patients after 48 hrs by agar dilution method; details: Segatella buccae; outline: as §1
Clostridioides difficile [9] = test: Antimicrobial activity against Clostridium difficile isolated from intra-abdominal infection and pelvic inflammatory disease patients after 48 hrs by time kill analysis; outline: as §2
Fusobacterium mortiferum = test: Antimicrobial activity against beta lactamase-positive Fusobacterium mortiferum isolated from intra-abdominal infection and pelvic inflammatory disease patients after 48 hrs by agar dilution method; outline: as §1
Clostridium perfringens [10] = test: Antimicrobial activity against Clostridium perfringens isolated from intra-abdominal infection and pelvic inflammatory disease patients after 48 hrs by agar dilution method
Outline: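 CLSI agar dilution on brucella blood agar supplemented with laked sheep blood, hemin and vitamin K. Inoculum about 1 × 10^5 CFU/spot, applied by Steers replicator. Plates incubated 48 h at 35°C in an anaerobic glove box. MIC is the concentration giving marked growth reduction versus the anaerobic control plate. Standard QC strains included in each run.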

Anaerococcus prevotii = test: Antimicrobial activity against Anaerococcus prevotii isolated from intra-abdominal infection and pelvic inflammatory disease patients after 48 hrs by agar dilution method; outline: as §1
Bacteroides fragilis [11] = test: Antimicrobial activity against beta lactamase-positive Bacteroides fragilis isolated from intra-abdominal infection and pelvic inflammatory disease patients after 48 hrs by time kill analysis; outline: as §3
Prevotella intermedia [12] = test: Antimicrobial activity against beta lactamase-positive Prevotella intermedia isolated from intra-abdominal infection and pelvic inflammatory disease patients after 48 hrs by time kill analysis; outline: as §3
[13] = test system: Porphyromonas asaccharolytica; test: Antimicrobial activity against Porphyromonas asaccharolyticus isolated from intra-abdominal infection and pelvic inflammatory disease patients after 48 hrs by agar dilution method; outline: as §1
Phocaeicola vulgatus = test: Antimicrobial activity against beta lactamase-positive Bacteroides vulgatus isolated from intra-abdominal infection and pelvic inflammatory disease patients after 48 hrs by agar dilution method; outline: as §1
Prevotella disiens = test: Antimicrobial activity against beta lactamase-positive Prevotella disiens isolated from intra-abdominal infection and pelvic inflammatory disease patients after 48 hrs by agar dilution method; outline: as §1
Parvimonas micra = test: Antimicrobial activity against Micromonas micros isolated from intra-abdominal infection and pelvic inflammatory disease patients after 48 hrs by agar dilution method; outline: as §1
Prevotella intermedia [14] = test: Antimicrobial activity against beta lactamase-positive Prevotella intermedia isolated from intra-abdominal infection and pelvic inflammatory disease patients after 48 hrs by agar dilution method; outline: as §1
Fusobacterium nucleatum [15] = test: Antimicrobial activity against beta lactamase-positive Fusobacterium nucleatum isolated from intra-abdominal infection and pelvic inflammatory disease patients after 48 hrs by time kill analysis; outline: as §3
[16] = test system: Parabacteroides distasonis; test: Antimicrobial activity against beta lactamase-positive Bacteroides distasonis isolated from intra-abdominal infection and pelvic inflammatory disease patients after 48 hrs by agar dilution method; outline: as §1
Anaerococcus tetradius = test: Antimicrobial activity against Anaerococcus tetradius isolated from intra-abdominal infection and pelvic inflammatory disease patients after 48 hrs by agar dilution method; outline: as §1
Porphyromonas gingivalis = test: Antimicrobial activity against Porphyromonas gingivalis isolated from intra-abdominal infection and pelvic inflammatory disease patients after 48 hrs by agar dilution method; outline: as §1
Bacteroides ovatus = test: Antimicrobial activity against beta lactamase-positive Bacteroides ovatus isolated from intra-abdominal infection and pelvic inflammatory disease patients after 48 hrs by agar dilution method; outline: as §1
Fusobacterium nucleatum [17] = test: Antimicrobial activity against beta lactamase-positive Fusobacterium nucleatum isolated from intra-abdominal infection and pelvic inflammatory disease patients after 48 hrs by agar dilution method; outline: as §1
[18] = test system: Fusobacterium necrophorum; test: Antimicrobial activity against Fusobacterium necrophorum isolated from intra-abdominal infection and pelvic inflammatory disease patients after 48 hrs by agar dilution method; outline: as §1
[19] = test system: Peptoniphilus asaccharolyticus; test: Antimicrobial activity against Peptoniphilus asaccharolyticus isolated from intra-abdominal infection and pelvic inflammatory disease patients after 48 hrs by agar dilution method; outline: as §1
Finegoldia magna [20] = test: Antimicrobial activity against beta lactamase-positive Finegoldia magna isolated from intra-abdominal infection and pelvic inflammatory disease patients after 48 hrs by time kill analysis; outline: as §3
Prevotella corporis = test: Antimicrobial activity against beta lactamase-positive Prevotella corporis isolated from intra-abdominal infection and pelvic inflammatory disease patients after 48 hrs by agar dilution method; outline: as §1
Prevotella bivia = test: Antimicrobial activity against beta lactamase-positive Prevotella bivia isolated from intra-abdominal infection and pelvic inflammatory disease patients after 48 hrs by agar dilution method; outline: as §1
[21] = test system: Paraclostridium bifermentans; test: Antimicrobial activity against Clostridium bifermentans isolated from intra-abdominal infection and pelvic inflammatory disease patients after 48 hrs by agar dilution method; outline: as §1
[22] = test system: Bacteroides thetaiotaomicron; test: Antimicrobial activity against beta lactamase-positive Bacteroides thetaiotaomicron isolated from intra-abdominal infection and pelvic inflammatory disease patients after 48 hrs by agar dilution method; outline: as §1
Prevotella denticola = test: Antimicrobial activity against beta lactamase-positive Prevotella denticola isolated from intra-abdominal infection and pelvic inflammatory disease patients after 48 hrs by agar dilution method; outline: as §1
Bacteroides fragilis [23] = test: Antimicrobial activity against beta lactamase-positive Bacteroides fragilis isolated from intra-abdominal infection and pelvic inflammatory disease patients after 48 hrs by agar dilution method; outline: as §1
Thomasclavelia ramosa = test: Antimicrobial activity against Clostridium ramosum isolated from intra-abdominal infection and pelvic inflammatory disease patients after 48 hrs by agar dilution method; outline: as §1
[24] = test system: Enterocloster clostridioformis; test: Antimicrobial activity against Clostridium clostridioforme isolated from intra-abdominal infection and pelvic inflammatory disease patients after 48 hrs by agar dilution method; outline: as §1
Fusobacterium varium = test: Antimicrobial activity against Fusobacterium varium isolated from intra-abdominal infection and pelvic inflammatory disease patients after 48 hrs by agar dilution method; outline: as §1

Cc1ncc([N+](=O)[O-])n1CCO [METRONIDAZOLE]
1 µg/mL: MIC90 [2] | MIC50 ([Clostridium] innocuum) | MIC90 (Finegoldia magna [4]) | MIC90 (Prevotella nigrescens) | MIC90 [5] | MIC [8] | MIC50 (Prevotella buccae) | MIC90 (Prevotella buccae) | MIC50 (Clostridium perfringens [10]) | MIC90 (Phocaeicola vulgatus) | MIC [16] | MIC50 [16] | MIC90 [16] | MIC50 (Bacteroides ovatus) | MIC50 [19] | MIC90 [19] | MIC (Finegoldia magna [20]) | MIC90 (Prevotella corporis) | MIC50 [22] | MIC90 [22] | MIC90 (Prevotella denticola) | MIC50 (Bacteroides fragilis [23]) | MIC90 (Bacteroides fragilis [23])
0.5 µg/mL: MIC50 (Clostridioides difficile [1]) | MIC90 (Clostridioides difficile [1]) | MIC50 [2] | MIC50 (Finegoldia magna [4]) | MIC50 (Prevotella nigrescens) | MIC50 [5] | MIC [6] | MIC [7] | MIC (Clostridioides difficile [9]) | MIC (Prevotella intermedia [12]) | MIC50 (Phocaeicola vulgatus) | MIC (Prevotella disiens) | MIC50 (Prevotella disiens) | MIC90 (Parvimonas micra) | MIC50 (Prevotella intermedia [14]) | MIC50 (Prevotella corporis) | MIC50 (Prevotella denticola) | MIC90 (Fusobacterium varium)
0.016 µg/mL: MIC (Fusobacterium nucleatum [15])
0.25 µg/mL: MIC (Clostridium cadaveris) | MIC (Anaerococcus prevotii) | MIC50 (Parvimonas micra) | MIC [21] | MIC50 (Fusobacterium varium)
≤ 0.125 µg/mL: MIC (Porphyromonas levii) | MIC (Fusobacterium mortiferum) | MIC50 (Fusobacterium mortiferum) | MIC90 (Fusobacterium mortiferum) | MIC [13] | MIC (Porphyromonas gingivalis) | MIC (Fusobacterium nucleatum [17]) | MIC50 (Fusobacterium nucleatum [17]) | MIC90 (Fusobacterium nucleatum [17]) | MIC [18] | MIC50 [18] | MIC90 [18] | MIC [24]
2 µg/mL: MIC (Clostridium perfringens [3]) | MIC90 (Clostridium perfringens [10]) | MIC (Bacteroides fragilis [11]) | MIC90 (Prevotella disiens) | MIC90 (Prevotella intermedia [14]) | MIC50 (Anaerococcus tetradius) | MIC90 (Bacteroides ovatus) | MIC50 (Prevotella bivia) | MIC90 (Prevotella bivia) | MIC50 (Thomasclavelia ramosa)
